Data: ChEMBL document CHEMBL2311539, “3,6-Diamino-4-(2-halophenyl)-2-benzoylthieno[2,3-b]pyridine-5-carbonitriles are selective inhibitors of Plasmodium falciparum glycogen synthase kinase-3” (J Med Chem, 2013)

Legend:
[1] = Inhibition of Plasmodium knowlesi recombinant His6-tagged GSK-3 expressed in Escherichia coli using GS-1 peptide as substrate after 30 mins by scintillation counting analysis in presence of gamma-33P-ATP
Outline: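 P. knowlesi GSK3 gene in pBAD-Thio-TOPO, expressed in E. coli TOP10 (ampicillin, 37 °C, 0.02% arabinose for 4 h), Ni-NTA purified. Radiometric assay: 40 μM GS-1 peptide in buffer A pH 7.5 (MgCl2, EGTA, DTT, heparin, BSA) with 15 μM γ-33P-ATP, 30 min at 30 °C. P81 filter binding, scintillation counting. IC50 from triplicate dose-response curves.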

[2] = target: T1, Inhibitor of nuclear factor kappa-B kinase subunit epsilon (Homo sapiens) (UniProt Q14164); test: Inhibition of IKK-epsilon (unknown origin) at 10 uM
T1 sequence (whole entry): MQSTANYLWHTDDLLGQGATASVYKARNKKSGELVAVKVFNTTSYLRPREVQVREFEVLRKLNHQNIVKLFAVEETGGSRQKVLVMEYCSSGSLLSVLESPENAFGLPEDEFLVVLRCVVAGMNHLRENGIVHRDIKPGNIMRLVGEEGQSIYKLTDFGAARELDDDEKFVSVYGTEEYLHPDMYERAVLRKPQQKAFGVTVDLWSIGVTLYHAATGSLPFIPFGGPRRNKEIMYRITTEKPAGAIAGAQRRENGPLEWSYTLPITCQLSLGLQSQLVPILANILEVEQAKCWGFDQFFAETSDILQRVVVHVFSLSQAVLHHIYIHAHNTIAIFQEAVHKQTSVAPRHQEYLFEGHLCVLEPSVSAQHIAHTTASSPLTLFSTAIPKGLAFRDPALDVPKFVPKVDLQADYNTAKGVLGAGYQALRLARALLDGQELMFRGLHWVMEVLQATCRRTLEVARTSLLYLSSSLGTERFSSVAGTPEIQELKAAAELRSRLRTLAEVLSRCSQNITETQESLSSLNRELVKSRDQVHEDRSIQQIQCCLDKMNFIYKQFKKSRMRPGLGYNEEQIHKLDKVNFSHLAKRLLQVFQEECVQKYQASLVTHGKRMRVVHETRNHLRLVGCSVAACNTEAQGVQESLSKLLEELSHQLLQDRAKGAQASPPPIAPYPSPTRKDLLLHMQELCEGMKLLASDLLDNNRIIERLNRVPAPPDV
Outline: (§1)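 Dundee human kinase selectivity panel (77 kinases); test compound at 1 and 10 μM, percentage kinase inhibition recorded.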

[3] = target: Insulin receptor (Homo sapiens) (UniProt P06213); test: Inhibition of IR-HIS (unknown origin) at 10 uM; outline: as §1
Insulin receptor (Homo sapiens), sequence (P06213 28-758 limits assumed): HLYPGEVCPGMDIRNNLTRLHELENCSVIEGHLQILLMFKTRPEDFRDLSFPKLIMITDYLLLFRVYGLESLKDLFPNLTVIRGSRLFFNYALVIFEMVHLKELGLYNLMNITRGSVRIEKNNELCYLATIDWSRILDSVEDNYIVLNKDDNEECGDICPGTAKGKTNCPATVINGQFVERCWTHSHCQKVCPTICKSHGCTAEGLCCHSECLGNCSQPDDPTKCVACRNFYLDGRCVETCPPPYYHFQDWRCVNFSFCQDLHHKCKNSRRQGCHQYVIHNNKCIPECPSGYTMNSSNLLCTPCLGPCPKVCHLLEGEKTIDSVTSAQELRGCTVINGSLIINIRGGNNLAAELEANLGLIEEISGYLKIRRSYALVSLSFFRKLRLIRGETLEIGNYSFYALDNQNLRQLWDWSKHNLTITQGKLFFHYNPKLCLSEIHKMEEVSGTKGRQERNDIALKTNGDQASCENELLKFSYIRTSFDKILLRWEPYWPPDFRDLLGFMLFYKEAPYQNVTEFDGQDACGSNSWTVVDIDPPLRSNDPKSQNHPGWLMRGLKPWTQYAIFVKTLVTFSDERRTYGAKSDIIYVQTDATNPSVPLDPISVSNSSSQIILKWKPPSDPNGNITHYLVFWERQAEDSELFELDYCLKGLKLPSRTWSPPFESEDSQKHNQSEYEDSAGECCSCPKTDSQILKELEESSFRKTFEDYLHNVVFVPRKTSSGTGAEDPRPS
Insulin receptor (Homo sapiens), sequence (P06213 763-1382 limits assumed): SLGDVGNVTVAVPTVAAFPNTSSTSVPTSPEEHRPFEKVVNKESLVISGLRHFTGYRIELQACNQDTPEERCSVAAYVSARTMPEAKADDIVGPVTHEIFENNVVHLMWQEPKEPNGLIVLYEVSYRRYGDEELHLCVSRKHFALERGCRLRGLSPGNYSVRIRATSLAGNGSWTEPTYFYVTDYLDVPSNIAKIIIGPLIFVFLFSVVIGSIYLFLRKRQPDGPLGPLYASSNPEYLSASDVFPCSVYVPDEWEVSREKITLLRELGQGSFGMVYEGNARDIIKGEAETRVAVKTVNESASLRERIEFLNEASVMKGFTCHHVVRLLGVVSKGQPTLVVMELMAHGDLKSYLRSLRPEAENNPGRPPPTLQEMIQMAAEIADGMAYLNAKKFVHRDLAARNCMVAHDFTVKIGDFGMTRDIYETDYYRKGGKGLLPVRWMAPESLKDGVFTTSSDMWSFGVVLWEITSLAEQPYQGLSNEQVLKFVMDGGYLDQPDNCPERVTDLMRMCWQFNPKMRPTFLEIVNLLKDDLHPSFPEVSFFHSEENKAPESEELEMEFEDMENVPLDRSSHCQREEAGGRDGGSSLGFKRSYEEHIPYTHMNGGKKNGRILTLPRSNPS

Plasmodium falciparum = test: Antiplasmodial activity against Plasmodium falciparum at 15 uM after 72 hrs by luciferase reporter gene assay; assay type: functional
Outline: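 NF54:LUC P. falciparum erythrocytic stages (luciferase under hrp2 promoter) at 3% parasitemia, 25% hematocrit; compounds in RPMI-1640 with 1% DMSO, triplicate wells; untreated, DMSO-only and non-luciferase NF54 blank wells. […] Bright-Glo lysis, luminescence read.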

IC50 [1]: 2.45 µM
inhibition [2]: > 50%
inhibition [3]: > 50%
SMILES: N#Cc1c(N)nc2sc(C(=O)c3cccc(Cl)c3)c(N)c2c1-c1ccccc1Cl
inhibition at 15 µM (Plasmodium falciparum): 100%
